Measurements reported in ChEMBL document CHEMBL4359835, “Design, Synthesis, and Anti-RNA Virus Activity of 6'-Fluorinated-Aristeromycin Analogues” (J Med Chem, 2019).

How the values were obtained:
[1] = […] CHIKV LS3 infected in African green monkey Vero E6 cells assessed as reduction in virus-induced cytopathic effect measured after 96 hrs post-infection by MTS assay; conditions: Chikungunya virus, LS3, Vero C1008, 96 h
[2] = […]; format: cell-based; conditions: Middle East respiratory syndrome-related coronavirus, EMC/2012, Vero, 72 h
Vero [3] = assay: Cytotoxicity against African green monkey Vero cells assessed as reduction in cell viability measured after 72 hrs by MTS assay; format: cell-based; conditions: chlorocebus sabaeus
How it was run: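 Uninfected Vero cells (20 000/well) were incubated with compound for 72 h, alongside MERS-CoV assays. Viability by MTS for 2–2.5 h, formaldehyde fixation, then A495 relative to untreated controls. Eight concentrations, quadruplicate; CC50 from nonlinear regression.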

[4] = (§1) Cytotoxicity against African green monkey Vero E6 cells assessed as reduction in cell viability measured after 72 hrs by MTS assay; format: cell-based, Vero C1008; conditions: chlorocebus sabaeus, Vero E6 cells (Vero C1008)
How it was run: (§2)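 Uninfected Vero E6 cells (10 000/well) were exposed to compound for 72 h, in parallel with SARS-CoV CPE assays. Eight concentrations in quadruplicate; CC50 by nonlinear regression.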

Adenosylhomocysteinase = Adenosylhomocysteinase (Homo sapiens, UniProt P23526); assay: Inhibition of human placental SAH hydrolase expressed in Escherichia coli JM109 using SAH as substrate preincubated for 10 mins followed by SAH addition and measured after 20 mins by […] reagent-based spectrophotometric method
Sequence of Adenosylhomocysteinase (P23526 whole entry): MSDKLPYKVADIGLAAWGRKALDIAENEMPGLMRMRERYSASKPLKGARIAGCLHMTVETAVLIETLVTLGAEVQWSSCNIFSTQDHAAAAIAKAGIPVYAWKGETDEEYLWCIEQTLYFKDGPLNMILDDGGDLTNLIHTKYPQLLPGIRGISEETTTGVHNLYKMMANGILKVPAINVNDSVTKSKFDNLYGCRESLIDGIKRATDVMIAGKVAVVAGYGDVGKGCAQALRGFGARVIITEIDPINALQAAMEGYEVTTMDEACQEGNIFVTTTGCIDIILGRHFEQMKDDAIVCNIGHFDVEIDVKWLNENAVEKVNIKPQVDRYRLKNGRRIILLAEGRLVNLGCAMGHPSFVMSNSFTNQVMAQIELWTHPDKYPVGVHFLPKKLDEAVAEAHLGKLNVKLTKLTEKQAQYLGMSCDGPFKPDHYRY

[5] = […]; set-up: species or system SARS coronavirus Frankfurt 1; conditions: Severe acute respiratory syndrome-related coronavirus, Vero C1008, 72 h
Vero C1008 = assay: as §1; format: cell-based; conditions: chlorocebus sabaeus, vero c1008, 72 h; how it was run: as §2
Vero [6] = assay: Cytotoxicity against African green monkey Vero cells assessed as reduction in cell viability measured after 96 hrs by MTS assay; format: cell-based; conditions: chlorocebus sabaeus
How it was run: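 Uninfected Vero CCL81 cells (5000/well) were treated for 96 h in parallel with ZIKV CPE assays. Eight concentrations, quadruplicate; CC50 by nonlinear regression.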

[7] = Selectivity index, ratio of CC50 for African green monkey Vero E6 cells to EC50 for inhibition of RNA-dependent RNA polymerase in SARS-CoV Frankfurt1 infected in African green monkey Vero E6 cells assessed as reduction in virus-induced cytopathic effect; format: toxicity, Vero C1008; conditions: read-out: Ratio CC50/EC50
[8] = Selectivity index, ratio of CC50 for African green monkey Vero cells to EC50 for inhibition of RNA-dependent RNA polymerase in ZIKV SL0612 infected in African green monkey Vero cells assessed as reduction in virus-induced cytopathic effect; format: toxicity; conditions: read-out: Ratio CC50/EC50
How it was run: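 Vero CCL81 cells (5000/well) received ZIKV at MOI 0.05 in compound-containing infection medium. MTS was read at 96 hpi (A495, relative to uninfected), with uninfected cells run in parallel for CC50. Eight concentrations, quadruplicate; nonlinear regression; SI = CC50/EC50.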

[9] = Selectivity index, ratio of CC50 for African green monkey Vero E6 cells to EC50 for inhibition of RNA-dependent RNA polymerase in CHIKV LS3 infected in African green monkey Vero E6 cells assessed as reduction in virus-induced cytopathic effect; format: toxicity, Vero C1008; conditions: read-out: Ratio CC50/EC50
How it was run: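 Vero E6 cells (5000/well) were infected with CHIKV at MOI 0.005 in EMEM/25 mM HEPES/2% FCS containing compound. CPE was read by MTS at 96 hpi (A495, relative to uninfected). Uninfected cells were tested in parallel for CC50. Eight concentrations, quadruplicate; EC50 and CC50 by nonlinear regression; SI = CC50/EC50.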

[10] = Selectivity index, ratio of CC50 for African green monkey Vero cells to EC50 for inhibition of RNA-dependent RNA polymerase in MERS-CoV EMC/2012 infected in African green monkey Vero cells assessed as reduction in virus-induced cytopathic effect; format: toxicity; conditions: read-out: Ratio CC50/EC50
Chikungunya virus = assay: Antiviral activity against CHIKV LS3 infected in African green monkey Vero E6 cells assessed as log reduction in viral titer measured after 30 hrs post infection by plaque assay; format: functional, Vero C1008
[11] = tested on: Middle East respiratory syndrome-related coronavirus; assay: Antiviral activity against MERS-CoV EMC/2012 infected in African green monkey Vero cells assessed as log reduction in virus titre at >0.3 uM measured after 48 hrs viral infection by plaque assay; format: functional
Zika virus = assay: Antiviral activity against ZIKV SL0612 infected in African green monkey Vero cells assessed as log reduction in viral titre up to 1.5 uM measured at 48 hrs post infection by plaque assay; format: functional
How it was run: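 Vero E6 cells (7.5 × 10^4/well) adhered overnight in DMEM/8% FCS. ZIKV infection was at MOI 1 for 2 h at 37 °C in EMEM/2% FCS with compound (0–1.5 μM), followed by washing and 48 h in compound-containing medium. Supernatant titre was read by plaque assay on Vero CCL81. Duplicates in two independent experiments (n = 4).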

SARS-CoV = assay: Antiviral activity against SARS-CoV Frankfurt1 infected in African green monkey Vero E6 cells assessed as log reduction in viral titre at >0.3 uM measured at 48 hrs post infection by plaque assay; format: functional, Severe acute respiratory syndrome-related coronavirus, Frankfurt 1, Vero C1008
[12] = Partition coefficient, log P of the compound in liquid/aqueous phase by pH-metric method; format: physicochemical; conditions: octanol/water

Nc1ncnc2c1ncn2[C@H]1[C@H](O)[C@H](O)[C@@H](CO)[C@@H]1F
EC50 [1]: 0.53 µM

Nc1ncnc2c1ncn2[C@H]1[C@H](O)[C@H](O)[C@@H](CO)[C@H]1F
EC50 [2]: 0.2 µM
CC50 (Vero [3]): 0.6 µM
CC50 at 72 h [4]: > 100 µM
EC50 [1]: > 100 µM

O=c1ccn([C@H]2[C@H](O)[C@H](O)[C@@H](CO)[C@H]2F)c(=O)[nH]1
IC50 (Adenosylhomocysteinase): > 100 µM
EC50 [2]: > 100 µM
EC50 [5]: > 100 µM
CC50 (Vero C1008): > 100 µM
EC50 [1]: > 100 µM

Nc1ccn([C@H]2[C@H](O)[C@H](O)[C@@H](CO)C2(F)F)c(=O)n1
IC50 (Adenosylhomocysteinase): > 100 µM
EC50 [2]: > 50 µM
CC50 (Vero [3]): > 50 µM
EC50 [5]: > 100 µM
CC50 (Vero C1008): > 100 µM
CC50 (Vero [6]): > 100 µM
EC50 [1]: > 100 µM

CNc1ncnc2c1ncn2[C@H]1[C@H](O)[C@H](O)[C@@H](CO)[C@H]1F
IC50 (Adenosylhomocysteinase): 4.39 µM
EC50 [2]: > 50 µM
CC50 (Vero [3]): > 50 µM
EC50 [5]: > 100 µM
CC50 (Vero C1008): > 100 µM
CC50 (Vero [6]): > 100 µM
EC50 [1]: > 100 µM

CC(C)OC(=O)[C@H](C)N[P@](=O)(OC[C@@H]1[C@@H](O)[C@@H](O)[C@H](n2ccc(=O)[nH]c2=O)[C@@H]1F)Oc1ccccc1
IC50 (Adenosylhomocysteinase): > 100 µM
EC50 [2]: > 50 µM
CC50 (Vero [3]): > 50 µM
EC50 [5]: > 100 µM
CC50 (Vero C1008): > 100 µM
CC50 (Vero [6]): > 100 µM
EC50 [1]: > 100 µM

CC(C)OC(=O)[C@H](C)N[P@](=O)(OC[C@@H]1[C@@H](O)[C@@H](O)[C@H](n2ccc(=O)[nH]c2=O)C1(F)F)Oc1ccccc1
IC50 (Adenosylhomocysteinase): > 100 µM
EC50 [2]: > 50 µM
CC50 (Vero [3]): > 50 µM
EC50 [5]: > 100 µM
CC50 (Vero C1008): > 100 µM
CC50 (Vero [6]): > 100 µM
EC50 [1]: > 100 µM

CC(C)OC(=O)[C@H](C)N[P@](=O)(OC[C@@H]1[C@@H](O)[C@@H](O)[C@H](n2cnc3c(N)ncnc32)C1(F)F)Oc1ccccc1
IC50 (Adenosylhomocysteinase): > 100 µM
EC50 [2]: 9.3 µM
CC50 (Vero [3]): > 50 µM
EC50 [5]: 6.8 µM
CC50 at 72 h [4]: 12.5 to 25 µM
CC50 (Vero [6]): > 25 µM
EC50 [1]: 1.95 µM
selectivity ratio [7]: > 3.7
selectivity ratio [8]: > 14.3
selectivity ratio [9]: > 6.4

CNc1ncnc2c1ncn2[C@H]1[C@H](O)[C@H](O)[C@@H](CO)C1(F)F
IC50 (Adenosylhomocysteinase): 0.76 µM
EC50 [2]: > 50 µM
CC50 (Vero [3]): 12.5 µM
EC50 [5]: > 100 µM
CC50 (Vero C1008): > 100 µM
CC50 (Vero [6]): > 100 µM
EC50 [1]: > 100 µM

O=c1ccn([C@H]2[C@H](O)[C@H](O)[C@@H](CO)[C@@H]2F)c(=O)[nH]1
IC50 (Adenosylhomocysteinase): > 100 µM
EC50 [2]: > 100 µM
CC50 (Vero [3]): > 100 µM
EC50 [5]: > 100 µM
CC50 (Vero [6]): > 100 µM
EC50 [1]: > 100 µM

Nc1ncnc2c1ncn2[C@H]1[C@H](O)[C@H](O)[C@@H](CO)C1(F)F
IC50 (Adenosylhomocysteinase): 1.06 µM
EC50 [2]: 0.2 µM
CC50 (Vero [3]): 3.2 µM
EC50 [5]: 0.5 µM
CC50 at 72 h [4]: 1.25 to 5.9 µM
CC50 (Vero [6]): > 2.5 µM
EC50 [1]: 0.13 µM
selectivity ratio [10]: 16
selectivity ratio [7]: 11.8
selectivity ratio [8]: > 9.6
FC (Chikungunya virus): >2
FC [11]: 2.5
FC (Zika virus): 1
FC (SARS-CoV): 1.5
logP [12]: 0.02
selectivity ratio [9]: > 9.6

O=c1ccn([C@H]2[C@H](O)[C@H](O)[C@@H](CO)C2(F)F)c(=O)[nH]1
IC50 (Adenosylhomocysteinase): > 100 µM
EC50 [2]: > 50 µM
CC50 (Vero [3]): > 50 µM
EC50 [5]: > 100 µM
CC50 (Vero C1008): > 100 µM
CC50 (Vero [6]): > 100 µM
EC50 [1]: > 100 µM

Nc1ccn([C@H]2[C@H](O)[C@H](O)[C@@H](CO)[C@H]2F)c(=O)n1
IC50 (Adenosylhomocysteinase): > 100 µM
EC50 [2]: > 100 µM
CC50 (Vero [3]): > 100 µM
EC50 [5]: > 100 µM
CC50 (Vero C1008): > 100 µM
CC50 (Vero [6]): > 100 µM
EC50 [1]: > 100 µM

Nc1ncnc2c1ncn2[C@@H]1C[C@H](CO)[C@@H](O)[C@H]1O [ARISTEROMYCIN]
EC50 [2]: > 50 µM
CC50 (Vero [3]): 2 µM
EC50 [5]: > 50 µM
CC50 at 72 h [4]: 2.4 to 6.3 µM
CC50 (Vero [6]): 2.4 µM
EC50 [1]: 0.8 µM
